# Data from ChEMBL document CHEMBL4038305, “Benzoxaborole Antimalarial Agents. Part 5. Lead Optimization of Novel Amide Pyrazinyloxy Benzoxaboroles and Identification of a Preclinical Candidate” (J Med Chem, 2017).
# What was measured:
# [1] = tested on: Plasmodium berghei; assay: Antimalarial activity against Plasmodium berghei infected in Swiss Webster mouse assessed as mouse survival rate at 3 mg/kg administered once daily via oral gavage for 4 consecutive days beginning 1 hr after infection measured on day 6 post infection relative to control; format: functional
# Procedure, shortened: (§1)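 P. berghei-infected erythrocytes taken from a previously infected mouse were injected intraperitoneally. Oral dosing, once daily for 4 consecutive days, began 1 h after infection, in polyethylene glycol 300/propylene glycol/water (55/25/20 by weight). Chloroquine at 30 mg/kg was the positive control, with a vehicle-only group. Percent survival was recorded daily from day 4 to day 20.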
# [2] = tested on: Plasmodium berghei; assay: Antimalarial activity against Plasmodium berghei infected in Swiss Webster mouse assessed as mouse survival rate at 200 mg/kg administered once daily via oral gavage for 4 consecutive days beginning 1 hr after infection measured on day 4 post infection relative to control; format: functional; procedure, shortened: as §1
# [3] = tested on: Plasmodium berghei; assay: Antimalarial activity against Plasmodium berghei infected in Swiss Webster mouse assessed as mouse survival rate at 200 mg/kg administered once daily via oral gavage for 4 consecutive days beginning 1 hr after infection measured on day 9 post infection relative to control; format: functional; procedure, shortened: as §1
# [4] = tested on: Plasmodium berghei; assay: Antimalarial activity against Plasmodium berghei infected in Swiss Webster mouse assessed as mouse survival rate at 200 mg/kg administered once daily via oral gavage for 4 consecutive days beginning 1 hr after infection measured on day 7 post infection relative to control; format: functional; procedure, shortened: as §1
# [5] = tested on: Plasmodium berghei; assay: Antimalarial activity against Plasmodium berghei infected in Swiss Webster mouse assessed as mouse survival rate at 1 mg/kg administered once daily via oral gavage for 4 consecutive days beginning 1 hr after infection measured on day 4 post infection relative to control; format: functional
# Procedure, shortened: (§2)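 Mice given an intraperitoneal injection of P. berghei-infected erythrocytes taken from a previously infected animal. Oral dosing once daily for 4 consecutive days, starting 1 h after infection. Vehicle: polyethylene glycol 300/propylene glycol/water (weight ratio 55/25/20). Percent survival recorded daily from day 4 to day 20. Chloroquine 30 mg/kg and vehicle-only groups served as controls.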
# [6] = tested on: Plasmodium berghei; assay: Antimalarial activity against Plasmodium berghei infected in Swiss Webster mouse assessed as mouse survival rate at 33 mg/kg administered once daily via oral gavage for 4 consecutive days beginning 1 hr after infection measured on day 7 post infection relative to control; format: functional; procedure, shortened: as §1
# [7] = tested on: Plasmodium falciparum; assay: Antimalarial activity against chloroquine-sensitive Plasmodium falciparum 3D7 infected in human erythrocytes assessed as reduction in [3H]-hypoxanthine incorporation preincubated for 24 hrs followed by [3H]-hypoxanthine addition measured after 24 hrs by scintillation counting method; format: functional, cell-based
# Procedure, shortened: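 P. falciparum 3D7 cultures were exposed to the compound for 48 h, with atovaquone as the reference control. IC50 was taken from three replicates.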
# [8] = tested on: Plasmodium falciparum; assay: Antimalarial activity against chloroquine-resistant Plasmodium falciparum W2 infected in human erythrocytes after 48 hrs by YOYO-1 dye based flow cytometric analysis; format: functional, cell-based; conditions: W2, 48 h
# Procedure, shortened: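 P. falciparum W2 cultures were exposed to the compound for 48 h, with artemisinin and chloroquine as reference controls. IC50 was taken from two independent replicates.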
# [9] = tested on: Plasmodium berghei; assay: Antimalarial activity against Plasmodium berghei infected in Swiss Webster mouse assessed as mouse survival rate at 100 mg/kg administered once daily via oral gavage for 4 consecutive days beginning 1 hr after infection measured on day 9 post infection relative to control; format: functional; procedure, shortened: as §2
# [10] = tested on: Plasmodium berghei; assay: Antimalarial activity against Plasmodium berghei infected in Swiss Webster mouse assessed as mouse survival rate at 3 mg/kg administered once daily via oral gavage for 4 consecutive days beginning 1 hr after infection measured on day 4 post infection relative to control; format: functional; procedure, shortened: as §1
# [11] = tested on: Plasmodium berghei; assay: Antimalarial activity against Plasmodium berghei infected in Swiss Webster mouse assessed as mouse survival rate at 33 mg/kg administered once daily via oral gavage for 4 consecutive days beginning 1 hr after infection measured on day 6 post infection relative to control; format: functional; procedure, shortened: as §1
# [12] = tested on: Plasmodium berghei; assay: Antimalarial activity against Plasmodium berghei infected in Swiss Webster mouse assessed as mouse survival rate at 100 mg/kg administered once daily via oral gavage for 4 consecutive days beginning 1 hr after infection measured on day 6 post infection relative to control; format: functional; procedure, shortened: as §2
# [13] = tested on: Plasmodium berghei; assay: Antimalarial activity against Plasmodium berghei infected in Swiss Webster mouse assessed as mouse survival rate at 200 mg/kg administered once daily via oral gavage for 4 consecutive days beginning 1 hr after infection measured on day 6 post infection relative to control; format: functional; procedure, shortened: as §1
# [14] = tested on: Plasmodium berghei; assay: Antimalarial activity against Plasmodium berghei infected in Swiss Webster mouse assessed as mouse survival rate at 11 mg/kg administered once daily via oral gavage for 4 consecutive days beginning 1 hr after infection measured on day 7 post infection relative to control; format: functional; procedure, shortened: as §1
# [15] = tested on: Plasmodium berghei; assay: Antimalarial activity against Plasmodium berghei infected in Swiss Webster mouse assessed as mouse survival rate at 1 mg/kg administered once daily via oral gavage for 4 consecutive days beginning 1 hr after infection measured on day 6 post infection relative to control; format: functional; procedure, shortened: as §2
# [16] = tested on: Plasmodium berghei; assay: Antimalarial activity against Plasmodium berghei infected in Swiss Webster mouse assessed as mouse survival rate at 200 mg/kg administered once daily via oral gavage for 4 consecutive days beginning 1 hr after infection measured on day 5 post infection relative to control; format: functional; procedure, shortened: as §1
# [17] = tested on: Plasmodium berghei; assay: Antimalarial activity against Plasmodium berghei infected in Swiss Webster mouse assessed as mouse survival rate at 200 mg/kg administered once daily via oral gavage for 4 consecutive days beginning 1 hr after infection measured on day 10 post infection relative to control; format: functional; procedure, shortened: as §1
# [18] = tested on: Plasmodium berghei; assay: Antimalarial activity against Plasmodium berghei infected in Swiss Webster mouse assessed as mouse survival rate at 3 mg/kg administered once daily via oral gavage for 4 consecutive days beginning 1 hr after infection measured on day 5 post infection relative to control; format: functional; procedure, shortened: as §1
# [19] = tested on: Plasmodium berghei; assay: Antimalarial activity against Plasmodium berghei infected in Swiss Webster mouse assessed as mouse survival rate at 33 mg/kg administered once daily via oral gavage for 4 consecutive days beginning 1 hr after infection measured on day 5 post infection relative to control; format: functional; procedure, shortened: as §1
# [20] = tested on: Plasmodium berghei; assay: Antimalarial activity against Plasmodium berghei infected in Swiss Webster mouse assessed as mouse survival rate at 200 mg/kg administered once daily via oral gavage for 4 consecutive days beginning 1 hr after infection measured on day 11 post infection relative to control; format: functional; procedure, shortened: as §1
# [21] = tested on: Plasmodium berghei; assay: Antimalarial activity against Plasmodium berghei infected in Swiss Webster mouse assessed as mouse survival rate at 200 mg/kg administered once daily via oral gavage for 4 consecutive days beginning 1 hr after infection measured on day 8 post infection relative to control; format: functional; procedure, shortened: as §1
# [22] = tested on: Plasmodium berghei; assay: Antimalarial activity against Plasmodium berghei infected in Swiss Webster mouse assessed as mouse survival rate at 1 mg/kg administered once daily via oral gavage for 4 consecutive days beginning 1 hr after infection measured on day 7 post infection relative to control; format: functional; procedure, shortened: as §2
# [23] = tested on: Plasmodium berghei; assay: Antimalarial activity against Plasmodium berghei infected in Swiss Webster mouse assessed as mouse survival rate at 11 mg/kg administered once daily via oral gavage for 4 consecutive days beginning 1 hr after infection measured on day 6 post infection relative to control; format: functional; procedure, shortened: as §1
# [24] = tested on: Plasmodium berghei; assay: Antimalarial activity against Plasmodium berghei infected in Swiss Webster mouse assessed as mouse survival rate administered once daily via oral gavage for 4 consecutive days beginning 1 hr after infection measured on day 4 post infection; format: functional; procedure, shortened: as §2
# [25] = tested on: Plasmodium berghei; assay: Antimalarial activity against Plasmodium berghei infected in Swiss Webster mouse assessed as mouse survival rate at 3.7 mg/kg administered once daily via oral gavage for 4 consecutive days beginning 1 hr after infection measured on day 5 post infection relative to control; format: functional; procedure, shortened: as §1
# [26] = tested on: Plasmodium berghei; assay: Antimalarial activity against Plasmodium berghei infected in Swiss Webster mouse assessed as mouse survival rate at 100 mg/kg administered once daily via oral gavage for 4 consecutive days beginning 1 hr after infection measured on day 4 post infection relative to control; format: functional; procedure, shortened: as §2
# [27] = tested on: Plasmodium berghei; assay: Antimalarial activity against Plasmodium berghei infected in Swiss Webster mouse assessed as mouse survival rate at 11 mg/kg administered once daily via oral gavage for 4 consecutive days beginning 1 hr after infection measured on day 4 post infection relative to control; format: functional; procedure, shortened: as §1
# [28] = tested on: Plasmodium berghei; assay: Antimalarial activity against Plasmodium berghei infected in Swiss Webster mouse assessed as mouse survival rate at 100 mg/kg administered once daily via oral gavage for 4 consecutive days beginning 1 hr after infection measured on day 5 post infection relative to control; format: functional; procedure, shortened: as §2
# [29] = tested on: Plasmodium berghei; assay: Antimalarial activity against Plasmodium berghei infected in Swiss Webster mouse assessed as mouse survival rate at 1 mg/kg administered once daily via oral gavage for 4 consecutive days beginning 1 hr after infection measured on day 5 post infection relative to control; format: functional; procedure, shortened: as §2
# [30] = tested on: Plasmodium berghei; assay: Antimalarial activity against Plasmodium berghei infected in Swiss Webster mouse assessed as mouse survival rate at 100 mg/kg administered once daily via oral gavage for 4 consecutive days beginning 1 hr after infection measured on day 7 post infection relative to control; format: functional; procedure, shortened: as §2
# [31] = tested on: Plasmodium berghei; assay: Antimalarial activity against Plasmodium berghei infected in Swiss Webster mouse assessed as mouse survival rate at 33 mg/kg administered once daily via oral gavage for 4 consecutive days beginning 1 hr after infection measured on day 4 post infection relative to control; format: functional; procedure, shortened: as §1
# [32] = tested on: Plasmodium berghei; assay: Antimalarial activity against Plasmodium berghei infected in Swiss Webster mouse assessed as mouse survival rate at 100 mg/kg administered once daily via oral gavage for 4 consecutive days beginning 1 hr after infection measured on day 8 post infection relative to control; format: functional; procedure, shortened: as §2
# [33] = tested on: Plasmodium berghei; assay: Antimalarial activity against Plasmodium berghei infected in Swiss Webster mouse assessed as mouse survival rate at 3 mg/kg administered once daily via oral gavage for 4 consecutive days beginning 1 hr after infection measured on day 7 post infection relative to control; format: functional; procedure, shortened: as §1
# [34] = tested on: Plasmodium falciparum; assay: Antimalarial activity against Plasmodium falciparum TM90C2B infected in human erythrocytes assessed as reduction in [3H]-hypoxanthine incorporation preincubated for 24 hrs followed by [3H]-hypoxanthine addition measured after 24 hrs by scintillation counting method; format: functional, cell-based
# [35] = tested on: Plasmodium falciparum; assay: Antimalarial activity against Plasmodium falciparum Dd2 infected in human erythrocytes assessed as reduction in [3H]-hypoxanthine incorporation preincubated for 24 hrs followed by [3H]-hypoxanthine addition measured after 24 hrs by scintillation counting method; format: functional, cell-based
# [36] = tested on: Plasmodium falciparum; assay: Antimalarial activity against Plasmodium falciparum NF54 infected in human erythrocytes assessed as reduction in [3H]-hypoxanthine incorporation preincubated for 24 hrs followed by [3H]-hypoxanthine addition measured after 24 hrs by scintillation counting method; format: functional, cell-based
# [37] = tested on: Plasmodium falciparum; assay: Antimalarial activity against Plasmodium falciparum K1 infected in human erythrocytes assessed as reduction in [3H]-hypoxanthine incorporation preincubated for 24 hrs followed by [3H]-hypoxanthine addition measured after 24 hrs by scintillation counting method; format: functional, cell-based
# [38] = tested on: Plasmodium falciparum; assay: Antimalarial activity against intraerythrocytic stage of Plasmodium falciparum assessed as time required for maximal killing effect at 10 times IC50 preincubated for 24 hrs followed by [3H]-hypoxanthine addition measured after 24 hrs by scintillation counting method; format: functional
# Procedure, shortened: (§3)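 In vitro P. falciparum parasite reduction ratio assay run at 10×, 30× and 100× IC50. Derived parameters: lag phase (time to maximal killing), PRR (parasites killed per life cycle) and PCT99.9% (time to clear 99.9% of the initial parasite population).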
# [39] = tested on: Plasmodium falciparum; assay: Antimalarial activity against intraerythrocytic stage of Plasmodium falciparum assessed as parasite reduction ratio at 10 times IC50 preincubated for 24 hrs followed by [3H]-hypoxanthine addition measured after 24 hrs by scintillation counting method; format: functional; procedure, shortened: as §3
# [40] = tested on: Plasmodium falciparum; assay: Antimalarial activity against intraerythrocytic stage of Plasmodium falciparum assessed as time required to clear 99.9% of initial parasite population at 10 times IC50 preincubated for 24 hrs followed by [3H]-hypoxanthine addition measured after 24 hrs by scintillation counting method; format: functional; procedure, shortened: as §3
structure (smiles),measurement,setting,value
CC[C@H](CO)NC(=O)c1cnc(Oc2ccc3c(c2C)B(O)OC3)cn1,survival at 3 mg/kg,[1],100%
same,survival at 200 mg/kg,[2],100%
same,survival at 200 mg/kg,[3],60%
same,survival at 200 mg/kg,[4],100%
same,survival at 1 mg/kg,[5],100%
same,survival at 33 mg/kg,[6],0%
same,IC50,[7],403 nM
same,IC50,[8],136 nM
same,survival at 100 mg/kg,[9],0%
same,survival at 3 mg/kg,[10],100%
same,survival at 33 mg/kg,[11],100%
same,survival at 100 mg/kg,[12],100%
same,survival at 200 mg/kg,[13],100%
same,survival at 11 mg/kg,[14],0%
same,survival at 1 mg/kg,[15],100%
same,survival at 200 mg/kg,[16],100%
same,survival at 200 mg/kg,[17],20%
same,survival at 3 mg/kg,[18],100%
same,survival at 33 mg/kg,[19],100%
same,survival at 200 mg/kg,[20],0%
same,survival at 200 mg/kg,[21],100%
same,survival at 1 mg/kg,[22],0%
same,survival at 11 mg/kg,[23],100%
same,ED90,[24],43.3 mg/kg
same,survival at 3.7 mg/kg,[25],100%
same,survival at 100 mg/kg,[26],100%
same,survival at 11 mg/kg,[27],100%
same,survival at 100 mg/kg,[28],100%
same,survival at 1 mg/kg,[29],100%
same,survival at 100 mg/kg,[30],100%
same,survival at 33 mg/kg,[31],100%
same,survival at 100 mg/kg,[32],80%
same,survival at 3 mg/kg,[33],0%
O=C1C(O)=C([C@H]2CC[C@H](c3ccc(Cl)cc3)CC2)C(=O)c2ccccc21 [ATOVAQUONE],IC50,[34],> 35 nM
same,IC50,[35],2 nM
same,IC50,[36],1 nM
same,IC50,[37],0.7 nM
same,Time,[38],48 h
same,log(ratio),[39],2.9
same,T99.9%,[40],81 h
